Reference: article PMC7416767 (Gene, 2020)

Key:
rat EP4 receptor [1] = molecular target: T1, rat EP4 receptor (Rattus norvegicus, UniProt P43114); assay: cAMP production, rat EP4 receptor expressed in HEK293T cells; type: cell-based; settings: read-out: rat EP4 receptor cAMP levels EC50; mean ± SEM
rat EP4 receptor [2] = molecular target: T1, rat EP4 receptor; assay: CRE-regulated SEAP reporter; type: cell-based
rat BMCs [3] = assay: ALP enzyme activity in total rat bone marrow cell culture, day 9; type: cell-based; settings: for change in ALP activity over vehicle treated cultures: doses ranging from 1 pM to 10 μM, once at plating
Procedure, shortened: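 Unfractionated BMCs from tibiae and femora of young or old female or male Sprague-Dawley rats, extruded into MEMα with 10% FCS and 50 μg/mL gentamicin, triturated and filtered. Plated at 1.8 × 10^5 cells/cm2 and dosed once at plating from 1000x ethanol stocks. Dex (10 nM final) added day 4. Day 9 lysis (Tris pH 8.4, ZnCl2, MgCl2, Triton X-100); pNPP, 405 nm; n = 8 wells; EC50 by non-linear regression.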

[4] = Chemical stability of KMN-159; type: physicochemical
rat BMCs [5] = assay: ALP-positive colony area in BMC cultures; type: cell-based; settings: 1μM, day 9, compared to vehicle
[6] = In vivo pharmacokinetics after intravenous dosing in rats; settings: intravenous 0.5 mg/kg, male Sprague-Dawley rats
Procedure, shortened: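 Single intravenous dose of 0.5 mg/kg in 3 male Sprague-Dawley rats. Blood sampled up to 24 h post-dose; plasma levels measured by LC-MS/MS. Parameters calculated from the plasma concentration–time course by non-compartmental analysis.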

human EP4 = human EP4 (Homo sapiens, UniProt P35408); settings: read-out: human EP4 binding Ki; ref Barrett et al., 2019; cited from earlier work
human EP4, sequence (P35408 whole entry): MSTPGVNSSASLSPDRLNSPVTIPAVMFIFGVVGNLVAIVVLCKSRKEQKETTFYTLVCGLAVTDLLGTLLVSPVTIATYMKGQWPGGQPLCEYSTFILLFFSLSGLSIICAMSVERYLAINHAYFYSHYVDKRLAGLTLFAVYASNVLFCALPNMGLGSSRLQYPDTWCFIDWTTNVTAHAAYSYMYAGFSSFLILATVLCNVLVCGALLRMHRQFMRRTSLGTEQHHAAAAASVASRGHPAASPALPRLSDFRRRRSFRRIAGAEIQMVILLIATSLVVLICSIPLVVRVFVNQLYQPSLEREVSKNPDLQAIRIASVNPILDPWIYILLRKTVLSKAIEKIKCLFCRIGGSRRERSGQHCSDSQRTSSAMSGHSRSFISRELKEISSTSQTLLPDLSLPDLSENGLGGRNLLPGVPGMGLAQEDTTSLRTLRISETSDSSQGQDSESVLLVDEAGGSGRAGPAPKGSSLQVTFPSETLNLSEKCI

rat BMCs [7] = assay: Total adherent cell number in BMC cultures; type: cell-based; settings: 1μM, days 5, 6, or 7, versus vehicle
[8] = test system: non-EP prostanoids receptors (DP, FP, IP and TP); settings: tested at 10 μM; ref Barrett et al., 2019; cited from earlier work
Half-life in rat blood = type: in vitro ADME; settings: 1 μM, 37°C
Procedure, shortened: (§1)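 Test compound at 1 μM in rat blood or plasma, 37°C, sampled at 0, 30, 60, 90 and 120 min. Quenched with acetonitrile, centrifuged, analyte peak areas read by HPLC-MS/MS.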

rat BMCs [9] = assay: Mineralization of BMC cultures; type: cell-based; settings: 1μM, day 21, compared to vehicle
Procedure, shortened: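 Rat BMCs dosed at plating with 1μM test compound or 0.1% ethanol vehicle (n = 4 or 6 wells); in the short-exposure arm, 30 or 60 min suspension exposure. Dex added day 4; from day 7, osteogenic medium (ascorbic acid, dex, βGP) every 3 days. Day 21: fixed in 2% paraformaldehyde, stained with 5% AgNO3 plus UV, von Kossa-positive area per well quantified by imaging.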

[10] = Protein binding in rat plasma by equilibrium dialysis; type: in vitro ADME; settings: 10 μM, equilibrium dialysis 4 hours 37°C
human EP3 = settings: read-out: human EP3 binding Ki; ref Barrett et al., 2019; cited from earlier work
cells = assay: Overt toxicity in cells; type: cell-based; settings: except at a very high dose
[11] = in vitro safety test; ref Barrett et al., 2019; cited from earlier work
[12] = Half-life and intrinsic clearance in rat hepatocytes; type: in vitro ADME
Procedure, shortened: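 Incubated at 37°C with 0.7 million viable rat hepatocytes/mL, sampled at 0, 30, 60, 90 and 120 min. Each sample quenched with acetonitrile and centrifuged; analyte peak areas measured by HPLC-MS/MS to derive half-life and intrinsic clearance.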

[13] = in vitro safety test; ref Barrett et al., 2019; cited from earlier work; remark: listed apart in the source
rat BMCs [14] = assay: Bone phenotype marker gene expression in BMCs; type: cell-based; settings: 1μM once at plating
Procedure, shortened: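 BMCs from young female rats dosed once at plating with 1μM test compound or 0.1% ethanol. Dex (10 nM final) added day 4. From day 7, fed every 3 days with medium containing ascorbic acid 100 μg/mL, dex 10 nM and βGP 10 mM. On set days, total RNA taken (n = 3 per time point), quantified at 260 nm, reverse transcribed, and analysed by SYBR Green qPCR.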

Half-life in rat plasma = type: in vitro ADME; settings: 1 μM, 37°C
Procedure, shortened: as §1

cytochrome P450 = settings: in vitro safety test; ref Barrett et al., 2019; cited from earlier work
rat BMCs [15] = assay: Adipogenesis assay, Oil Red O staining in BMC cultures; type: cell-based; settings: 1μM, insulin and dexamethasone, day 12, versus vehicle
rat BMCs [16] = assay: Osteoclastogenesis assay, TRAP-positive cells in BMC cultures; type: cell-based; settings: for number of TRAP positive cells in the absence of exogenous M-CSF and RANKL: data not shown; for number of TRAP-positive cells: various doses, in the presence of 16 ng/mL RANKL and 16 ng/mL M-CSF, versus vehicle
bacterial = settings: in vitro safety test; ref Barrett et al., 2019; cited from earlier work
rat EP2 receptor [17] = molecular target: T2, rat EP2 receptor (Rattus norvegicus, UniProt Q62928); assay: cAMP production, rat EP2 receptor expressed in HEK293T cells; type: cell-based
T2 sequence (Q62928 whole entry): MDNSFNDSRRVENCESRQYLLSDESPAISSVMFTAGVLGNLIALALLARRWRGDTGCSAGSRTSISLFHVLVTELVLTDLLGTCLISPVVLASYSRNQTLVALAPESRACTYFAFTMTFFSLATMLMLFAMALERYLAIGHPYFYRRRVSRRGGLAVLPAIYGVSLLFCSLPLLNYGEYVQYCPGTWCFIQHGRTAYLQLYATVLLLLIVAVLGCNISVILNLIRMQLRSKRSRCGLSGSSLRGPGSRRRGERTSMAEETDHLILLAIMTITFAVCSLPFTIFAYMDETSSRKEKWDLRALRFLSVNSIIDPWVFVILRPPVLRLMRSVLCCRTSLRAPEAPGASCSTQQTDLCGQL

rat EP2 receptor [18] = molecular target: T2, rat EP2 receptor; assay: CRE-regulated SEAP reporter; type: cell-based
[19] = read-out: rat EP4 receptor CREB activation EC50, CRE-SEAP reporter, mean ± SEM

T1 sequence (P43114 whole entry): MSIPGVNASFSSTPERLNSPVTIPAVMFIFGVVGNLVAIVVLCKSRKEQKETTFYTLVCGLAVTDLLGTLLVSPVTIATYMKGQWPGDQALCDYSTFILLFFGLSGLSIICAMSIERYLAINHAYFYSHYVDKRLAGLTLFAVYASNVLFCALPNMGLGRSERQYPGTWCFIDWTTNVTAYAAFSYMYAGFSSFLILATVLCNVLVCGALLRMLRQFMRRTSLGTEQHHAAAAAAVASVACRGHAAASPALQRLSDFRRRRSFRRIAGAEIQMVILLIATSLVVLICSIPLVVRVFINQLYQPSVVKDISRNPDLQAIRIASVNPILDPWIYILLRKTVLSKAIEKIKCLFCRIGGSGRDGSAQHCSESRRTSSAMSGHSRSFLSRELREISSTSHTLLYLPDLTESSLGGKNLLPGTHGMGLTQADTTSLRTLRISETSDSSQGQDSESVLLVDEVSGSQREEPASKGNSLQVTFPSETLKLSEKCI

Work on `CCCCCC(O)C=CC1CCC(=O)N1CCCCCCC(=O)O` (stereo not shown) [11-deoxy-8-aza-PGE1, reference compound] yielded an EC50 (rat EP4 receptor [1]) of 2.6 ± 0.62 nM and an EC50 (rat EP4 receptor [2]; [19]) of 0.16 ± 0.049 nM.
Compound `CCCCC[C@H](O)/C=C/[C@H]1CCC(=O)[C@@H]1CCCCCCC(=O)O` [11-deoxy-PGE1, reference compound] has an EC50 (rat EP4 receptor [1]) of 1.3 ± 0.24 nM and an EC50 (rat EP4 receptor [2]; [19]) of 0.06 ± 0.012 nM.
For `CCCCC[C@H](O)/C=C/[C@H]1CCC(=O)[C@@H]1C/C=C\CCCC(=O)O` [11-deoxy-PGE2, reference compound], the EC50 (rat EP4 receptor [1]) was 1.1 ± 0.16 nM.
In the case of `CCC#CC[C@H](C)[C@H](O)/C=C/[C@H]1CCC(=O)N1CCCCCCC(=O)O` [KMN-80], the EC50 (rat EP4 receptor [1]) is reported as 2.6 ± 0.31 nM, the “potency in the BMC ALP assay compared with parent compound 11-deoxy-8-aza-PGE1” value (rat BMCs [3]; young female rat BMCs) is reported as “unchanged from the parent compound” and the EC50 (rat EP4 receptor [2]; [19]) is reported as 0.17 ± 0.014 nM.
For `CCC#CC[C@H](C)[C@H](O)/C=C/[C@H]1CC(F)(F)C(=O)N1CCCCCCC(=O)O` [KMN-159], the EC50 (rat EP4 receptor [1]) was 0.5 ± 0.08 nM, the recovery ([4]; in aqueous solution and upon sterilization by autoclaving or gamma irradiation, data not shown) was “higher than 90%” and the “degradation of crystalline solid” value ([4]; storage at room temperature for over two years) was “no measurable degradation”. The ALP positive area (rat BMCs [5]) was “increase the ALP positive area”, the “area under the curve (extrapolated to infinity)” value [6] was 0.0218 ± 0.00555 µg·h/mL and the “in vivo clearance rate” value [6] was 0.0239 ± 0.00595 L/h/kg. For the same compound, the “mean residence time last” value [6] was 8.3 ± 1.0 min, the “steady state volume of distribution” value [6] was 3.41 ± 1.15 L/kg and the clearance ([6]; Table 3) was 23.9 ± 5.95 L/h/kg. For the same compound, the Ki (human EP4) was 0.38 nM, the total cell number (rat BMCs [7]) was “no significant differences” and the “binding to the non-EP prostanoids receptors” value [8] was “no detectable binding”. The “half life - blood” value (Half-life in rat blood) was over 2 h, the “mineralized area detected by von Kossa staining” value (rat BMCs [9]) was “increase in mineralized area” and the protein binding [10] was 53.8 ± 3.5%. For the same compound, the Ki (human EP3) was 258 nM, the “overt toxicity in cells” value (cells) was “no overt toxicity” and the Ames fluctuation [11] was “negative”. For the same compound, the “intrinsic clearance - hepatocytes” value [12] was under 8.2 μL/min/10^6 cells, the “half life - hepatocytes” value ([12]; 0.7 million viable cells/mL, 37°C) was over 2 h and the micronucleus formation [13] was “negative”. The “increase in ALP activity compared to vehicle treated cells” value (rat BMCs [3]; 1μM, 10 minutes exposure then compound removed, ALP day 9) was “approximately 3 fold”, the “induction of ALP as percent of the maximum reached between 30 and 60 minutes of exposure” value (rat BMCs [3]; 1μM, 10 minutes exposure, ALP measured 9 days later) was “approximately 75%” and the “increase in potency in the BMCs compared to 11-deoxy-8-aza-PGE1” value (rat BMCs [3]; young female rat BMCs, ALP EC50) was “approximately 40 fold”. The RANKL expression (rat BMCs [14]; all timepoints tested, versus vehicle) was “significantly increased expression”, the “Runx2 mRNA increase in expression” value (rat BMCs [14]; day 5) was ~ 2 x and the Runx2 expression (rat BMCs [14]; days 19 and 25, versus vehicle) was “significantly increased”. For the same compound, the osteocalcin gene expression (rat BMCs [14]; later days, versus vehicle) was “increased with both, time in culture and KMN-159 treatment”, the “ALP mRNA expression” value (rat BMCs [14]; versus vehicle) was “increased” and the OPG expression (rat BMCs [14]; versus vehicle) was “either unchanged or decreased”. For the same compound, the “collagen type IαI expression” value (rat BMCs [14]; versus vehicle) was “further increased”, the “half life - plasma” value (Half-life in rat plasma) was over 2 h and the “cytochrome P450 inhibition” value (cytochrome P450) was “negative”. The EC50 (rat EP4 receptor [2]; [19]) was 0.03 ± 0.003 nM, the “Oil Red O staining (adipocyte formation)” value (rat BMCs [15]) was “no significant change” and the “number of TRAP positive cells in the absence of exogenous M-CSF and RANKL” value (rat BMCs [16]) was “none was observed”. For the same compound, the “number of TRAP-positive cells” value (rat BMCs [16]) was “significantly increased numbers of TRAP-positive cells” and the bacterial cytotoxicity (bacterial) was “negative”.
Compound `CCCCC[C@H](O)/C=C/[C@H]1CC(F)(F)C(=O)N1CCCCCCC(=O)O` [KMN-165] has an EC50 (rat EP4 receptor [1]) of 0.3 ± 0.025 nM and an EC50 (rat EP4 receptor [2]; [19]) of 0.03 ± 0.007 nM.
For `CCCCC[C@H](O)/C=C/[C@H]1[C@H](O)CC(=O)[C@@H]1CCCCCCC(=O)O` [PGE1, prostaglandin E1], the EC50 (rat EP2 receptor [17]) was 79.5 ± 9.1 nM and the EC50 (rat EP2 receptor [18]) was 4.5 ± 0.46 nM.
For `CCCCC[C@H](O)/C=C/[C@H]1[C@H](O)CC(=O)[C@@H]1C/C=C\CCCC(=O)O` [PGE2, prostaglandin E2, reference compound], the ALP positive area (rat BMCs [5]) was “increase the ALP positive area”, the total cell number (rat BMCs [7]) was “no significant differences” and the EC50 (rat EP4 receptor [2]) was 0.03 ± 0.002 nM. The “Oil Red O staining (adipocyte formation)” value (rat BMCs [15]) was “no significant change”, the “number of TRAP positive cells in the absence of exogenous M-CSF and RANKL” value (rat BMCs [16]) was “none was observed” and the “number of TRAP-positive cells” value (rat BMCs [16]) was “significantly increased numbers of TRAP-positive cells”.
In the case of `CCCC1([C@H](O)C/C=C/[C@H]2[C@H](O)CC(=O)[C@@H]2CCCCCCC(=O)OC)CCC1` [butaprost, reference compound], the “change in ALP activity over vehicle treated cultures” value (rat BMCs [3]) is reported as “no change in ALP activity”.
With `CS(=O)(=O)NC(=O)CCC/C=C\C[C@H]1C(=O)C[C@@H](O)[C@@H]1/C=C/[C@@H](O)COc1ccccc1` [sulprostone, reference compound] the “change in ALP activity over vehicle treated cultures” value (rat BMCs [3]) was “no change in ALP activity”.
